Test results published in ChEMBL document CHEMBL3286242, “Design, synthesis and biological evaluation of arylcinnamide hybrid derivatives as novel anticancer agents” (Eur J Med Chem, 2014).
The source made the active and inactive calls. The calls are words filed in the database; no cut-off is given here.

Legend:
[1] = test system: HeLa; experiment: Cytotoxicity against human HeLa cells assessed as growth inhibition after 72 hrs by MTT assay; assay type: functional, cell-based
[2] = test system: HT-29; experiment: Cytotoxicity against human HT-29 cells assessed as growth inhibition after 72 hrs by MTT assay; assay type: functional, cell-based; conditions: HT-29, 72 h
[3] = test system: LoVo; experiment: Cytotoxicity against human LoVo cells assessed as growth inhibition after 72 hrs by MTT assay; assay type: functional, cell-based
[4] = test system: CCRF-CEM; experiment: Cytotoxicity against human CEM cells assessed as growth inhibition after 72 hrs by MTT assay; assay type: functional, cell-based
[5] = test system: Jurkat; experiment: Cytotoxicity against human Jurkat cells assessed as growth inhibition after 72 hrs by MTT assay; assay type: functional, cell-based
[6] = Cytotoxicity against human SEM cells assessed as growth inhibition after 72 hrs by MTT assay; assay type: functional, cell-based
[7] = test system: MCF7; experiment: Cytotoxicity against human MCF7 cells assessed as growth inhibition after 72 hrs by MTT assay; assay type: functional, cell-based; conditions: MCF7, 72 h
[8] = target: Tubulin (Bos taurus) (UniProt Q6B856+Q862L2+Q862F3); experiment: Inhibition of bovine brain tubulin polymerization at 20 uM by turbidimetry
Method in brief: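 Purified bovine brain tubulin (10 μM) preincubated with compound in glutamate buffer at 30 °C, cooled to 0 °C, GTP added, then warmed to 30 °C in cuvettes; assembly followed turbidimetrically; concentrations up to 20 μM.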

[9] = Cytotoxicity against human CEM/VBL100 cells assessed as growth inhibition after 72 hrs by MTT assay; assay type: functional, cell-based; conditions: CEM/VBL100, 72 h

| SMILES | IC50 [1] [µM] | IC50 [2] [µM] | IC50 [3] [µM] | IC50 [4] [µM] | IC50 [5] [µM] | IC50 [6] [µM] | IC50 [7] [µM] | inhibition [8] | IC50 [9] [µM] |
| --- | --- | --- | --- | --- | --- | --- | --- | --- | --- |
| COc1cccc(/C=C/C(=O)Nc2cc(OC)c(OC)c(OC)c2)c1 | 16.5 | 44.1 | 43 | 23.4 | 12.5 | 18.2 | 27 | – | – |
| C=C(Br)C(=O)Nc1cccc(/C=C/C(=O)Nc2cccc(F)c2)c1 | 1.2 | 4.6 | 1 | 26 | 1 | 0.62 | 3.3 | – | – |
| C=C(Br)C(=O)Nc1cccc(/C=C/C(=O)Nc2cc(OC)cc(OC)c2)c1 | 2.2 | 3.6 | 1.21 | 0.011 | 0.98 | 0.04 | 3 | – | – |
| C=C(Br)C(=O)Nc1cccc(/C=C/C(=O)Nc2ccc(OCC)cc2)c1 | 2 | 3.4 | 0.85 | 0.098 | 0.93 | 0.18 | 5.5 | – | – |
| C=C(Br)C(=O)Nc1cccc(/C=C/C(=O)Nc2cc(OC)c(OC)c(OC)c2)c1 | 0.88 | 2.3 | 0.14 | 0.059 | 0.29 | 0.018 | 1.8 | inactive | – |
| C=C(Br)C(=O)Nc1cccc(/C=C/C(=O)Nc2ccc(Cl)cc2)c1 | 2.8 | 7.9 | 5.9 | 0.46 | 2.6 | 1.19 | 11 | – | – |
| COc1cc(NC(=O)/C=C/c2cccc(N)c2)cc(OC)c1OC | 53.1 | 63.1 | 45.2 | 40.9 | 43.3 | 2.81 | 55.4 | – | – |
| COc1cccc2c1C(=O)c1c(O)c3c(c(O)c1C2=O)C[C@@](O)(C(=O)CO)C[C@@H]3O[C@H]1C[C@H](N)[C@H](O)[C@H](C)O1 [DOXORUBICIN] | – | – | 0.09 | – | – | – | – | – | – |
| C=C(Br)C(=O)Nc1cccc(/C=C/C(=O)Nc2ccc(OC)c(OC)c2)c1 | 0.56 | 1.9 | 0.15 | 0.021 | 0.19 | 0.003 | 2.8 | inactive | – |
| COc1cc(NC(=O)/C=C/c2cccc(OCc3ccccc3)c2)cc(OC)c1OC | 2.2 | 3.6 | 21.7 | 17.3 | 3.5 | 8.5 | 2.4 | – | – |
| C=C(Br)C(=O)Nc1ccc(/C=C/C(=O)Nc2ccc(OC)cc2)cc1 | 1.6 | 3.1 | 0.06 | 0.022 | 1.4 | 0.08 | 3 | – | – |
| C=C(Br)C(=O)Nc1cccc(/C=C/C(=O)Nc2ccc(F)cc2)c1 | 16.8 | 36.6 | 4.8 | 16.6 | 6.2 | 8.4 | 13.6 | – | – |
| C=C(Br)C(=O)Nc1cccc(/C=C/C(=O)Nc2ccc(OC(F)(F)F)cc2)c1 | 29 | 61.2 | 30.3 | 13 | 30.3 | 19.3 | 43.3 | – | – |
| C=C(Br)C(=O)Nc1cccc(/C=C/C(=O)Nc2ccc(C)cc2)c1 | 1.5 | 1.2 | 1.5 | 0.27 | 0.24 | 0.19 | 2.5 | – | – |
| C=C(Br)C(=O)Nc1cccc(/C=C/C(=O)NCc2ccc(C)cc2)c1 | 1.7 | 2.7 | 1.9 | 0.55 | 0.74 | 1.3 | 2.2 | – | – |
| C=C(Br)C(=O)Nc1cccc(/C=C/C(=O)Nc2ccc(OC)cc2)c1 | 0.79 | 2.3 | 0.55 | 0.026 | 0.47 | 0.07 | 2.5 | inactive | – |
| C=C(Br)C(=O)Nc1cccc(/C=C/C(=O)Nc2ccc(F)c(F)c2)c1 | 1.9 | 8.7 | 0.54 | 0.013 | 0.55 | 0.09 | 2.69 | inactive | – |
| C=C(Br)C(=O)Nc1cccc(/C=C/C(=O)Nc2cccc3ccccc23)c1 | 1.4 | 6.5 | 1.16 | 1.8 | 0.68 | 0.83 | 2.8 | – | – |
| C=C(Br)C(=O)Nc1cccc(/C=C/C(=O)Nc2ccc(SC(F)(F)F)cc2)c1 | 19 | 39.8 | 29.3 | 15.3 | 30.1 | 12.7 | 30.1 | – | – |
| CC[C@]1(O)C[C@@H]2CN(CCc3c([nH]c4ccccc34)[C@@](C(=O)OC)(c3cc4c(cc3OC)N(C)[C@H]3[C@@](O)(C(=O)OC)[C@H](OC(C)=O)[C@]5(CC)C=CCN6CC[C@]43[C@@H]65)C2)C1 [VINBLASTINE] | – | – | – | – | – | – | – | – | 0.021 |
| C=C(Br)C(=O)Nc1cccc(/C=C/C(=O)Nc2ccccc2)c1 | 7.3 | 16.6 | 3.9 | 0.19 | 5 | 1.1 | 27.3 | – | – |
